High-throughput results (PubChem BioAssay)
MrgX1 agonist: activates human MrgX1 receptor signaling | 0.44% of 310,000 active | MrgX1-HEK293 cells, Fluo-4 calcium fluorescence, agonist mode; hits give high values | B-score at 10 µM | Q96LB2;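 active = calcium response B-score plate-corrected fluorescence ratio at least 3 library SD, with starting fluorescence B-score inside 5 SD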
Target sequence (Q96LB2 whole entry, looked up): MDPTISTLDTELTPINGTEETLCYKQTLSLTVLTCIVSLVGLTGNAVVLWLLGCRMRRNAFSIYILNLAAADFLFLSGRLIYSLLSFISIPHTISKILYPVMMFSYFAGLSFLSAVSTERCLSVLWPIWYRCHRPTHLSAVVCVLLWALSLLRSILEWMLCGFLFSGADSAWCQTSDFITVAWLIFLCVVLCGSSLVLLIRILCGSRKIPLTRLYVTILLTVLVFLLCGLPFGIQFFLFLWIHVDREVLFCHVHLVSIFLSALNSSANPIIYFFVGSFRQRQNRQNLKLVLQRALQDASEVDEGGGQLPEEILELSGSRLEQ
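Test system: HEK293 cells stably expressing human MrgX1 receptor; Input: fifteen thousand cells per well; Dosing: compound delivered in addition one of three; Schedule: overnight seeding, then 1 h dark dye loading; Technique: Fluo-4 NW calcium fluorescence; Measure: B-scored fluorescence response ratio; Controls: positive and negative controls per plate.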
RGS4 act: potentiators or activators of RGS4 | HEK293 M3R/inducible RGS4, carbachol calcium flux Fluo4; hits give low values | B-score at 10 µM | 0.92% of 310,000 active;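 active = B-score of the integrated calcium signal more than 4 SD below the library mean, with starting fluorescence not abnormally high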;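 note: negative B-score means reduced calcium response which marks RGS4 activation or potentiation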
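Material: M3R-expressing HEK293 line, RGS4 induced by doxycycline | Schedule: Overnight RGS4 induction, 30 min dye load 37 °C, 20 min compound RT | Measured by: Fluo4 fluorescence kinetic imaging of calcium | Read-out: Integrated calcium ratio converted to B score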
MrgX1 antagonist: antagonists of human MrgX1 receptor | Q96LB2 | MRGX1-HEK293 calcium flux, Fluo-4, BAM8-22 antagonism; hits give low values | B-score at 10 µM | 1.3% of 310,000 active | AID 588676;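 active = calcium-response B-score plate-corrected more than 3 library SD below zero, starting fluorescence within 5 deviations, no agonist response on first addition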;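 note: peak minus trough fluorescence over baseline after final BAM8-22 challenge near maximal dose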
RGS4 inh: human RGS4 inhibition; P49798; HEK293 M3R/RGS4 inducible, Fluo-4 calcium flux; hits give high values; triggered by carbachol at its EC20; B-score at 10 µM; 0.45% of 310,000 active;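 active = B-score, a plate-corrected calcium signal, over three deviations above library mean, with baseline fluorescence within five deviations of library mean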;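 note: RGS4 expression induced by doxycycline in cells with stable M3 receptor; B-score is computed from the integrated fluorescence ratio over baseline after carbachol; higher B-score means a larger calcium signal and so more RGS4 inhibition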
Target sequence (P49798 whole entry, looked up): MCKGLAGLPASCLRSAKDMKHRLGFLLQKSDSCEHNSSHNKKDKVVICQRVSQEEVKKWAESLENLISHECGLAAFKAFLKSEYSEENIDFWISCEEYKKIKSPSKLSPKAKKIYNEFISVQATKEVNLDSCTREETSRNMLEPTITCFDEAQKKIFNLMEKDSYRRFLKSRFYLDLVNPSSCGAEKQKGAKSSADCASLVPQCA
MrgX1 allo act: human MrgX1 positive allosteric modulation, primary screen. Q96LB2. MrgX1-HEK293, Fluo-4 calcium flux, FDSS; hits give high values. B-score at 10 µM. 0.63% of 310,000 active. AID 588675;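 active = plate-corrected calcium response at least 3 library SD above typical, normal starting fluorescence, not activating the receptor alone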;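 note: compound read alongside a low EC10 to EC30 dose of BAM8-22 agonist; peak minus trough fluorescence over baseline measured at the second addition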
The depositor's hits bear a star; i = inactive; nt = no result given. Compounds with a hit are over-represented: about 3.5% of the library has one in this group of screens.

SMILES	MrgX1 agonist	RGS4 act	MrgX1 antagonist	RGS4 inh	MrgX1 allo act
O=[N+]([O-])c1ccc(Nc2nc(NCCO)nc(N3CCCC3)n2)cc1	i	i	i	i	i
CC(=O)Nc1ccc(S(=O)(=O)NCc2ccc(C(=O)NCCN3CCCCCC3)cc2)cc1	i	i	-9.4*	i	i
CNc1ccc(Br)cc(C(=O)/C=C/c2cccc(OC)c2OC)c1=O	i	i	-4.8*	i	i
NC(=S)NN=C1c2cc(OCCN3CCOCC3)ccc2-c2ccc(OCCN3CCOCC3)cc21	i	-7.4*	i	i	i
CC1(C)CC(=O)c2c(Cc3ccccc3)n[nH]c2C1	i	i	i	i	i
COCCn1c(=NC(=O)CSC(C)=O)sc2cc(F)ccc21	i	i	-9.3*	i	i
COc1ccc(OC)c(Nc2cc(C(=O)NCCCN3CCOCC3)c3ccccc3n2)c1	i	i	-5.7*	i	i
CN(C)CCOC1c2ccccc2C=Cc2ccccc21	i	-7.1*	i	i	i
O=C1CCCN1c1nccs1	i	i	i	i	i
CC(C)/C(C=O)=C(/NC1CCCCC1)c1ccccc1	i	i	i	i	i
OC(c1cccs1)(c1cccs1)C1C[N+]2(CF)CCC1CC2 (stereo not given)	i	-8.4*	i	i	i
Cc1cc2nc(C)c3c(n2n1)CCC3	i	i	i	i	i
Cc1ccc(NC(=S)N(C)C)cc1C	i	i	i	i	i
CN1CCN(c2ccccc2NS(=O)(=O)c2ccc3c(c2)CCN3C(=O)C2CCC2)CC1	i	-9.8*	i	i	i
COC(=O)C1CCN(CC(=O)NC(=O)NC2CCCCC2)CC1	i	i	i	i	i
COc1ccc(C)cc1NC(=O)C(c1ccccc1)N1CCNC(=O)C1 (stereo not given)	i	i	i	i	i
CC(C)n1nc(C(=O)Nc2nc3ccccc3[nH]2)c2ccccc2c1=O	i	-9.5*	i	i	i
O=S(=O)(Nc1ccc2c(c1)nc1n2CCN(Cc2ccccc2)C1)c1ccccc1	i	i	i	i	i
Cc1cccc(-c2noc(Cc3ccccc3)n2)c1	i	i	-8.2*	i	i
O=C(CNC(=O)c1ccc(F)cc1)Nc1ccccc1C(F)(F)F	i	i	i	i	i
CSc1ccccc1OCc1cc(C(=O)N(Cc2nccn2C)C(C)C)no1	i	i	i	i	i
O=C(NC1CCCCC1)c1cc(N2C(=O)CCC2=O)ccc1Cl	i	i	i	i	i
Cc1cc(NS(=O)(=O)c2ccc(NC(=O)c3cc(-c4ccccc4Cl)nc4ccccc34)cc2)no1	34*	i	i	i	i
CCCc1cc(-c2n[nH]c(=S)n2CC)cs1	i	i	i	i	i
Cc1ccc(S(=O)(=O)NC(=O)Nc2ccc(C)cc2C)cc1	i	i	i	i	i
SMILES	MrgX1 agonist	RGS4 act	MrgX1 antagonist	RGS4 inh	MrgX1 allo act
OC(COc1ccccc1)CN(Cc1ccccc1)CC(O)COc1ccccc1 (stereo not given)	i	nt	i	nt	i
CCCN1CCN(CCCNC(=O)CN2C(=O)C(CC)Oc3ccccc32)CC1 (stereo not given)	i	i	i	i	i
CCC(c1n[nH]c(=S)n1-c1ccccc1)N(C)C (stereo not given)	i	i	i	i	i
N/C(=N\OC(=O)c1cccnc1)c1ccc(Cl)cc1Cl	i	i	-4.6*	i	i
Cc1cc(C)c2sc(N(CCCN(C)C)C(=O)c3ccc(S(=O)(=O)N(C)C4CCCCC4)cc3)nc2c1	i	-8*	i	i	i
O=[N+]([O-])c1c(NCc2ccccc2)cc(N2CCc3ccccc3C2)c2nonc12	i	i	-6*	i	i
CN(CC(=O)Nc1ccccc1Cl)C(=O)CSc1nncn1C	i	i	i	i	i
Cc1cc(/C=C2\SC(=S)N(C)C2=O)c(C)n1-c1cccc(O)c1	i	i	-5.7*	i	i
CN1C(=O)/C(=C\c2ccc(N(C)C)cc2)OC1=S	63*	i	i	i	i
CC1=NN(C(N)=S)C(=O)C1N=Nc1ccccc1C(=O)O (stereo not given)	i	i	i	i	i
CC(OC(=O)c1cccc([N+](=O)[O-])c1)C(=O)NCc1ccc2c(c1)OCO2 (stereo not given)	i	i	-5.9*	i	i
CCOC(=O)C1CCCN(C2=NC(=O)/C(=C/c3ccc(O)c(OCC)c3)S2)C1 (stereo not given)	i	i	-4.5*	i	i
O=C(NC1CC2CCCC(C1)N2C(=S)Nc1ccc(Cl)cc1)C1CC1 (stereo not given)	i	-7*	i	i	i
CCOC(=O)N1CCN(c2c(N3CCN(c4ccccc4F)CC3)c(=O)c2=O)CC1	i	i	i	i	i
O=C(N/N=C/c1cn(-c2cccs2)nc1-c1ccccc1)c1ccccc1O	i	i	-8.3*	i	i
COc1ccc(Cl)cc1NC(=O)CN(C)C(=O)c1cc2c(s1)CCC(C)C2 (stereo not given)	i	i	i	i	i
Cc1cc(F)ccc1Oc1cc(NN2CCCCC2)c([N+](=O)[O-])cc1[N+](=O)[O-]	i	i	i	i	i
CC(C)CC(=O)C1=C(O)C(=O)N(Cc2ccccc2)C1c1ccccc1 (stereo not given)	i	i	i	i	12*
NC(=O)[C@@H]1CCNc2c(I)cc([N+](=O)[O-])cc2C(=O)N[C@@H](CCC(=O)O)C(=O)N[C@@H](CO)C(=O)N1	i	nt	-6.5*	nt	i
CCOc1ccc(S(=O)(=O)N2CCN(C(=O)CCOc3ccccc3C)CC2)cc1	i	i	i	i	i
CC1CN(S(=O)(=O)c2ccc(C(=O)Nc3nnc(-c4ccc5c(c4)CCCC5)o3)cc2)CC(C)O1 (stereo not given)	i	-7.3*	i	i	i
C[N+](C)(C)CCOC(=O)C1(c2ccccc2)CCCC1	i	-8.2*	i	i	i
O=C(CC1C(=O)NCCN1Cc1ccc(F)cc1)NCCN1CCCc2ccccc21 (stereo not given)	i	i	i	i	i
CN1CCc2cc3c(c4c2[C@H]1[C@H](O)c1ccccc1-4)OCO3	i	-7.4*	i	i	i
CC(C)c1ccc(NC(=O)C(c2ccccc2)N(Cc2ccco2)C(=O)CC2NC(=O)NC2=O)cc1 (stereo not given)	i	i	i	i	i
